Usually IC50 stands for the concentration that gives 50% inhibition. A word on the IC90: it is the point of the concentration-response curve where the effect stands at 90%.

The subject of assay [1] is Trypanosoma brucei. The assay is described as follows: Antitrypanosomal activity against Trypanosoma brucei 427 at pH 7.4. The class given is functional, organism-based. Summed up:
(§1)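 In vitro assay against bloodstream-form T. brucei grown at pH 7.4. Concentrations inhibiting growth by 50% (IC50) and 90% (IC90) were calculated. Values are the mean of triplicate experiments ± SEM.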

Assay [2] concerns Trypanosoma brucei. The assay is described as follows: Antitrypanosomal activity against Trypanosoma brucei. The class given is functional, organism-based. A digest of the protocol: as §1

Counter-ions that a name gives are not always drawn.

As for `CCCCCCCCC12CC3CC(CC(C3)C1N)C2` (configuration not stated), in the assay with Trypanosoma brucei [1], the IC50 amounted to 0.8 µM and the 90% effect concentration (IC90) was 1.06 µM.
For the compound `CCCCCCCCCCC12CC3CC(CC(C3)C1N)C2` (configuration not stated), in the assay on Trypanosoma brucei [1], inhibition was half-maximal at 0.48 µM (IC50) and the IC90 was determined as 0.67 µM.
For `CCCCCCC12CC3CC(CC(C3)/C1=N\NC(N)=S)C2`, in the assay with Trypanosoma brucei [1], the IC50 was found to be 2.81 µM and the IC90 came to 5.64 µM.
On the same counts, the results for `CCCCCCCCCCCCCCC12CC3CC(CC(C3)/C1=N\NC(N)=S)C2` are 0.42 µM and 0.54 µM.
On the same counts, the results for `N=C(N)N/N=C1\C2CC3CC(C2)CC1(Cc1ccccc1)C3` are 0.41 µM and 0.47 µM.
The matching figures for `CCCCCCC12CC3CC(CC(C3)C1N)C2` (configuration not stated): 1.32 µM and 1.73 µM.
Regarding `CCCCCCCCCCCCC12CC3CC(CC(C3)C1NCC)C2` (configuration not stated), in the assay with Trypanosoma brucei [1], the concentration for half-maximal inhibition (IC50) worked out at 0.59 µM and it took 1.06 µM to reach the 90% level (IC90).
On the same counts, the results for `CCCCCCCCCCC12CC3CC(CC(C3)C1NCC)C2` (configuration not stated) are 1.09 µM and 1.65 µM.
Consider `CCCCCCCCCCCCC12CC3CC(CC(C3)C1N)C2` (configuration not stated), for which, in the assay on Trypanosoma brucei [1], the midpoint of inhibition, the IC50, lay at 0.47 µM and the concentration for an effect of 90% (IC90) was determined as 0.67 µM.
On the same counts, the results for `CCCCCCCCCCCCCCC12CC3CC(CC(C3)/C1=N\NC(=N)N)C2` are 0.84 µM and 1.3 µM.
The matching figures for `CCCCCCCCCCCCCCC12CC3CC(CC(C3)C1N)C2` (configuration not stated): 0.92 µM and 1.98 µM.
Regarding `CCCCCCC12CC3CC(CC(C3)C1NCC)C2` (configuration not stated), the IC50 in the assay on Trypanosoma brucei [1] is above 2 µM.
Still for that read-out and setting: with `CCCCCCCCC12CC3CC(CC(C3)/C1=N\NC(=N)N)C2` the figure was above 6 µM; with `CCCCCCC12CC3CC(CC(C3)/C1=N\NC(=N)N)C2`, above 6 µM.
In the assay on Trypanosoma brucei [1], `NC1C2CC3CC(C2)CC1(Cc1ccccc1)C3` (configuration not stated) returned an IC50 of 2.07 µM and an IC90 of 2.65 µM.
Regarding `N=C(N)N/N=C1\C2CC3CC(C2)CC1(c1ccccc1)C3`, in the assay on Trypanosoma brucei [1], the IC50 was 2.12 µM and it took 2.81 µM to reach the 90% level (IC90).
On the same counts, the results for `CCCCCCCCCCC12CC3CC(CC(C3)/C1=N\NC(=N)N)C2` are 0.09 µM and 0.11 µM.
In the case of `NC12CC3CC(C1)CC(C1CCCCC1)(C3)C2`, the IC50 in the assay with Trypanosoma brucei [2] was 0.52 µM.
`NC1CCC(C23CC4CC(CC(C4)C2)C3)CC1` (configuration not stated) gave a concentration for half-maximal inhibition (IC50) in the assay on Trypanosoma brucei [2] of 0.33 µM.
The same measure, in the same setting: to `NCCC12CC3CC(C1)CC(c1ccccc1)(C3)C2` belongs 0.62 µM.
In the assay with Trypanosoma brucei [1], `NC12CC3CC(CC(C3)C1)C2` [AMANTADINE HYDROCHLORIDE] had an IC50 above 132 µM and a concentration for an effect of 90% (IC90) above 132 µM.
In the assay with Trypanosoma brucei [1], `CC(N)C12CC3CC(CC(C3)C1)C2` (configuration not stated) [RIMANTADINE HYDROCHLORIDE] returned a concentration for an effect of 90% (IC90) of 14 µM. In other words, the double-digit micromolar range.

The record behind these values is ChEMBL document CHEMBL1141571, “Design, synthesis, and trypanocidal activity of new aminoadamantane derivatives” (J Med Chem, 2008).
